Measurements: ChEMBL document CHEMBL4706489, “Hydrogen sulfide releasing oridonin derivatives induce apoptosis through extrinsic and intrinsic pathways” (Eur J Med Chem, 2020)
The source made the active and inactive calls. The rule behind the calls is not given here.

Legend:
[1] = tested on: K562; experiment: Induction of apoptosis in human K562 cells assessed as down regulation of procaspase-3 at 1 uM after 24 hrs by chemiluminescence based apoptosis array method; assay type: functional, cell-based
Method in brief: (§1)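 K562 cells were treated with 1 test agent for 24 h. Diluted total-cell lysates were applied to a human apoptosis antibody array covering 35 apoptosis-related proteins for 24 h. Unbound protein was washed off, and arrays were probed with a biotinylated detection antibody for 1 h. Relative expression was read from chemiluminescent signal by digital imaging.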

[2] = tested on: HepG2; experiment: Induction of apoptosis in human HepG2 cells assessed as late apoptotic cells at 1 uM after 48 hrs by annexin V FITC and propidium iodide staining based flow cytometric analysis (reference value: 3.17%); assay type: functional
[3] = tested on: K562; experiment: Induction of cell cycle arrest in human K562 cells assessed as accumulation at S phase at 1 uM after 48 hrs by propidium iodide staining based flow cytometric analysis (reference value: 44.73 to 45.96%); assay type: functional
[4] = tested on: K562; experiment: Induction of apoptosis in human K562 cells assessed as viable cells at 2 uM after 48 hrs by annexin V FITC and propidium iodide staining based flow cytometric analysis (reference value: 96.76%); assay type: functional; details: read-out: Activity
[5] = tested on: K562; experiment: Induction of apoptosis in human K562 cells assessed as increase in DR4 protein expression at 1 uM after 24 hrs by chemiluminescence based apoptosis array method; assay type: functional, cell-based; method in brief: as §1
[6] = tested on: K562; experiment: Induction of mitochondrial membrane potential loss in human K562 cells after 48 hrs by JC1 staining based flow cytometric analysis; assay type: functional, cell-based; details: dose 0.5-2 µM
Method in brief: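 K562 and HepG2 cells in 6-well plates were exposed for 48 h at 0, 0.50, 1.0 and 2.0 µM, with DMSO vehicle control. After trypsinization, cells were stained with JC-1 (0.5 mg/mL) at 37 °C in darkness for 30 min, then washed with PBS. Membrane potential was read by flow cytometry. Mean ± SD, three independent experiments.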

[7] = tested on: HepG2; experiment: Induction of apoptosis in human HepG2 cells assessed as necrotic cells at 2 uM after 48 hrs by annexin V FITC and propidium iodide staining based flow cytometric analysis (reference value: 0.89%); assay type: functional
[8] = Selectivity ratio of IC50 for cytotoxicity against human L02 cells to IC50 for antiproliferative activity against human HepG2 cells; assay type: toxicity, cell-based; details: read-out: Ratio IC50
[9] = tested on: K562; experiment: Induction of apoptosis in human K562 cells assessed as late apoptotic cells at 0.5 uM after 48 hrs by annexin V FITC and propidium iodide staining based flow cytometric analysis (reference value: 0.42%); assay type: functional
[10] = Selectivity ratio of IC50 for cytotoxicity against human L02 cells to IC50 for antiproliferative activity against human K562 cells; assay type: toxicity, cell-based; details: read-out: Ratio IC50
[11] = tested on: K562; experiment: Induction of apoptosis in human K562 cells assessed as increase in Bax protein expression at 1 uM after 24 hrs by chemiluminescence based apoptosis array method; assay type: functional, cell-based; method in brief: as §1
[12] = tested on: K562; experiment: Induction of apoptosis in human K562 cells assessed as decrease in C-IAP1 protein expression at 1 uM after 24 hrs by chemiluminescence based apoptosis array method; assay type: functional, cell-based; method in brief: as §1
[13] = tested on: HepG2; experiment: Antiproliferative activity against human HepG2 cells assessed as reduction in cell viability after 72 hrs by MTT assay; details: HepG2, 72 h
[14] = tested on: HepG2; experiment: Induction of cell cycle arrest in human HepG2 cells assessed as accumulation at S phase at 0.5 uM after 48 hrs by propidium iodide staining based flow cytometric analysis (reference value: 33.22 to 33.58%); assay type: functional
[15] = tested on: K562; experiment: Induction of apoptosis in human K562 cells assessed as increase in DR5 protein expression at 1 uM after 24 hrs by chemiluminescence based apoptosis array method; assay type: functional, cell-based; method in brief: as §1
[16] = Selectivity ratio of IC50 for cytotoxicity against human PBMC cells to IC50 for antiproliferative activity against human K562 cells; assay type: toxicity, cell-based; details: read-out: Ratio IC50
[17] = tested on: K562; experiment: Induction of cell cycle arrest in human K562 cells assessed as accumulation at G1 phase at 1 uM after 48 hrs by propidium iodide staining based flow cytometric analysis (reference value: 43.24 to 43.37%); assay type: functional
[18] = tested on: HepG2; experiment: Induction of cell cycle arrest in human HepG2 cells assessed as accumulation at G2 phase at 2 uM after 48 hrs by propidium iodide staining based flow cytometric analysis (reference value: 16.48 to 16.97%); assay type: functional
[19] = tested on: K562; experiment: Induction of apoptosis in human K562 cells assessed as necrotic cells at 1 uM after 48 hrs by annexin V FITC and propidium iodide staining based flow cytometric analysis (reference value: 0.69%); assay type: functional
[20] = tested on: K562; experiment: Induction of cell cycle arrest in human K562 cells assessed as accumulation at G1 phase at 0.5 uM after 48 hrs by propidium iodide staining based flow cytometric analysis (reference value: 43.24 to 43.37%); assay type: functional
[21] = tested on: HepG2; experiment: Induction of cell cycle arrest in human HepG2 cells assessed as accumulation at G2 phase at 0.5 uM after 48 hrs by propidium iodide staining based flow cytometric analysis (reference value: 16.48 to 16.97%); assay type: functional
Method in brief: (§2)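 HepG2 cells were treated with 0, 0.50, 1.0 or 2.0 test agent for 48 h. Cells were washed in cold PBS and fixed in 70% ethanol at −20 °C overnight. DNA-content distribution was measured by flow cytometry. Mean ± SD, three independent experiments.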

[22] = tested on: HepG2; experiment: Induction of cell cycle arrest in human HepG2 cells assessed as accumulation at G2 phase at 1 uM after 48 hrs by propidium iodide staining based flow cytometric analysis (reference value: 16.48 to 16.97%); assay type: functional; method in brief: as §2
[23] = tested on: HepG2; experiment: Induction of cell cycle arrest in human HepG2 cells assessed as accumulation at G1 phase at 2 uM after 48 hrs by propidium iodide staining based flow cytometric analysis (reference value: 49.46 to 50.3%); assay type: functional; method in brief: as §2
[24] = tested on: K562; experiment: Induction of cell cycle arrest in human K562 cells assessed as accumulation at S phase at 0.5 uM after 48 hrs by propidium iodide staining based flow cytometric analysis (reference value: 44.73 to 45.96%); assay type: functional
[25] = tested on: HepG2 (human); experiment: Induction of apoptosis in human HepG2 cells after 48 hrs by annexin V FITC and propidium iodide staining based flow cytometric analysis; details: dose 0.5-2 µM
[26] = tested on: K562; experiment: Induction of apoptosis in human K562 cells assessed as decrease in survivin protein expression at 1 uM after 24 hrs by chemiluminescence based apoptosis array method; assay type: functional, cell-based; method in brief: as §1
[27] = tested on: HepG2; experiment: Induction of apoptosis in human HepG2 cells assessed as viable cells at 1 uM after 48 hrs by annexin V FITC and propidium iodide staining based flow cytometric analysis (reference value: 93.5%); assay type: functional; details: read-out: Activity
[28] = tested on: K562; experiment: Induction of apoptosis in human K562 cells assessed as early apoptotic cells at 2 uM after 48 hrs by annexin V FITC and propidium iodide staining based flow cytometric analysis (reference value: 2.13%); assay type: functional
[29] = Cytotoxicity against human PBMC cells assessed as cell viability after 72 hrs by MTT assay
[30] = tested on: HepG2; experiment: Induction of apoptosis in human HepG2 cells assessed as viable cells at 2 uM after 48 hrs by annexin V FITC and propidium iodide staining based flow cytometric analysis (reference value: 93.5%); assay type: functional; details: read-out: Activity
[31] = tested on: HepG2; experiment: Induction of cell cycle arrest in human HepG2 cells assessed as accumulation at G1 phase at 0.5 uM after 48 hrs by propidium iodide staining based flow cytometric analysis (reference value: 49.46 to 50.3%); assay type: functional; method in brief: as §2

With `C=C1C(=O)[C@]23[C@H](OC(=O)CCC(=O)OCCCCCCOc4ccc(-c5cc(=S)ss5)cc4)[C@H]1CC[C@H]2[C@@]12CO[C@@]3(O)[C@@H](O)[C@@H]1C(C)(C)CC[C@@H]2OC(C)=O` the Activity [1] was “Active”, the Activity [2] was 12.72% and the Activity [3] was 55.54%. The viability at 2 µM [4] was 47.4%, the Activity [5] was “Active” and the Activity [6] was “Dose-dependent effect”. The Activity [7] was 4.42%, the selectivity ratio [8] was 20 and the Activity [9] was 4.77%. For the same compound, the selectivity ratio [10] was 20, the Activity [11] was “Active” and the Activity [12] was “Active”. The IC50 [13] was 2570 nM, the Activity [14] was 31.41% and the Activity [15] was “Active”. The selectivity ratio [16] was 20, the Activity [17] was 34.14% and the Activity [18] was 6.6%. For the same compound, the Activity [19] was 1.16%, the Activity [20] was 38.61% and the Activity [21] was 13.24%. The Activity [22] was 11.5%, the Activity [23] was 65.1% and the Activity [24] was 50.32%. The Activity [25] was “Dose-dependent effect”, the Activity [26] was “Active” and the viability at 1 µM [27] was 60.5%. The Activity [28] was 23.75%, the IC50 [29] was > 50 µM and the viability at 2 µM [30] was 31.5%. The Activity [31] was 55.35%.
